Data: ChEMBL document CHEMBL1138520, “Molecular and conformational determinants of pituitary adenylate cyclase-activating polypeptide (PACAP) for activation of the PAC1 receptor” (J Med Chem, 2009)
Where a SMILES comes first, the peptide text is derived from it.

Legend:
[1] = molecular target: T1, Pituitary adenylate cyclase-activating polypeptide type I receptor (Homo sapiens, UniProt P41586); test: Agonist activity at human recombinant PAC1 receptor expressed in CHO cells assessed as PACAP38-induced calcium mobilization by FLIPR assay relative to PACAP38; format: functional, cell-based
Procedure, shortened: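 CHO cells stably expressing recombinant human PAC1, plated 24 h before assay, loaded with fluo-4 AM for 60 min at 37 °C in the dark, then rinsed into HBSS for 15 min at 37 °C. Peptide was added 18 s into a 150 s read (ex 480/em 525 nm), at final concentrations of 1 × 10-12 to 1 × 10^-5 M. Response was normalised to 1 × 10^-5 M PACAP38 on each plate. EC50 and efficacy came from nonlinear regression; 4-10 independent assays in duplicate.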
Target sequence in this assay (P41586 21-468 limits assumed): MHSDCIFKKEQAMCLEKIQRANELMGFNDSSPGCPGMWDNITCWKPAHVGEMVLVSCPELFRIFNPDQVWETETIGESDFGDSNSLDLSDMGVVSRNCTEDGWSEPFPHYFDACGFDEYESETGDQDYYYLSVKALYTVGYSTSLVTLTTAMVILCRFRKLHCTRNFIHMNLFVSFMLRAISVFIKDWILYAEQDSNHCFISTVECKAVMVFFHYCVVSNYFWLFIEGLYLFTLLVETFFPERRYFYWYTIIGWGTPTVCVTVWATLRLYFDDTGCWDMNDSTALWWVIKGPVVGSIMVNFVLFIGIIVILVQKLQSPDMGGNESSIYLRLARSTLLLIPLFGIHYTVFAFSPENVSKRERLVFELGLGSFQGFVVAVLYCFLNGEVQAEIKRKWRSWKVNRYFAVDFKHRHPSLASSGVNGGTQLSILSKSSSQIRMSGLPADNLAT

[2] = molecular target: T1, Pituitary adenylate cyclase-activating polypeptide type I receptor; test: Agonist activity at human recombinant PAC1 receptor expressed in CHO cells assessed as PACAP38-induced calcium mobilization by FLIPR assay; format: functional, cell-based
Procedure, shortened: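 CHO cells stably expressing recombinant human PAC1, plated 24 h before assay, loaded with fluo-4 AM for 60 min at 37 °C in the dark, then rinsed into HBSS for 15 min at 37 °C. EC50 and efficacy came from nonlinear regression; 4-10 independent assays in duplicate.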
Target sequence in this assay (P41586 whole entry): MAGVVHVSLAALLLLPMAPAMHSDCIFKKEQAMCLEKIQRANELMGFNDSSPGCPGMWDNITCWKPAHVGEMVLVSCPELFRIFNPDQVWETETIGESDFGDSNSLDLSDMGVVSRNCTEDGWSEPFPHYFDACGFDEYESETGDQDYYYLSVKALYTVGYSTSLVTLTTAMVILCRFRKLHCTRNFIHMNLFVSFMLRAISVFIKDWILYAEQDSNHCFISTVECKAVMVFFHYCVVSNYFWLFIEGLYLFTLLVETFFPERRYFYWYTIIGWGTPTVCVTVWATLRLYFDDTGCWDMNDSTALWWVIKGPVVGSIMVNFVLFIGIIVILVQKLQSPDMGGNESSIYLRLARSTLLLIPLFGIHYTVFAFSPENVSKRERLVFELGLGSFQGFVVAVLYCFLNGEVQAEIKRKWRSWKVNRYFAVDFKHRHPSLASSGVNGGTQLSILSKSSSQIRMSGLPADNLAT

[3] = molecular target: T1, Pituitary adenylate cyclase-activating polypeptide type I receptor; test: Displacement of [125I]Ac-PACAP27 from human recombinant PAC1 receptor expressed in CHO cells by gamma- counter; format: cell-based
Target sequence in this assay (P41586 whole entry): as above

Row | SMILES | Emax [1] | EC50 [2] | IC50 [3]
1 | CC[C@H](C)[C@H](NC(=O)CNC(=O)[C@H](CC(=O)O)NC(=O)[C@H](CO)N(C)C(=O)[C@@H](N)Cc1cnc[nH]1)C(=O)N[C@@H](Cc1ccccc1)C(=O)N[C@H](C(=O)N[C@@H](CC(=O)O)C(=O)N[C@@H](CO)C(=O)N[C@@H](Cc1ccc(O)cc1)C(=O)N[C@@H](CO)C(=O)N[C@@H](CCCNC(=N)N)C(=O)N[C@@H](Cc1ccc(O)cc1)C(=O)N[C@@H](CCCNC(=N)N)C(=O)N[C@@H](CCCCN)C(=O)N[C@@H](CCC(N)=O)C(=O)N[C@@H](CCSC)C(=O)N[C@@H](C)C(=O)N[C@H](C(=O)N[C@@H](CCCCN)C(=O)N[C@@H](CCCCN)C(=O)N[C@@H](Cc1ccc(O)cc1)C(=O)N[C@@H](CC(C)C)C(=O)N[C@@H](C)C(=O)N[C@@H](C)C(=O)N[C@H](C(=O)N[C@@H](CC(C)C)C(N)=O)C(C)C)C(C)C)[C@@H](C)O | 93% | 48.8 nM | 
2 | CC[C@H](C)[C@H](NC(=O)CNC(=O)[C@H](CC(=O)O)NC(=O)[C@H](CO)NC(=O)[C@@H](N)Cc1cncn1C)C(=O)N[C@@H](Cc1ccccc1)C(=O)N[C@H](C(=O)N[C@@H](CC(=O)O)C(=O)N[C@@H](CO)C(=O)N[C@@H](Cc1ccc(O)cc1)C(=O)N[C@@H](CO)C(=O)N[C@@H](CCCN=C(N)N)C(=O)N[C@@H](Cc1ccc(O)cc1)C(=O)N[C@@H](CCCN=C(N)N)C(=O)N[C@@H](CCCCN)C(=O)N[C@@H](CCC(N)=O)C(=O)N[C@@H](CCSC)C(=O)N[C@@H](C)C(=O)N[C@H](C(=O)N[C@@H](CCCCN)C(=O)N[C@@H](CCCCN)C(=O)N[C@@H](Cc1ccc(O)cc1)C(=O)N[C@@H](CC(C)C)C(=O)N[C@@H](C)C(=O)N[C@@H](C)C(=O)N[C@H](C(=O)N[C@@H](CC(C)C)C(=O)NCC(=O)N[C@@H](CCCCN)C(=O)N[C@@H](CCCN=C(N)N)C(=O)N[C@@H](Cc1ccc(O)cc1)C(=O)N[C@@H](CCCCN)C(=O)N[C@@H](CCC(N)=O)C(=O)N[C@@H](CCCN=C(N)N)C(=O)N[C@H](C(=O)N[C@@H](CCCCN)C(=O)N[C@@H](CC(N)=O)C(=O)N[C@@H](CCCCN)C(N)=O)C(C)C)C(C)C)C(C)C)[C@@H](C)O |  | 2.4 nM | 7.5 nM
3 | CC[C@H](C)[C@H](NC(=O)CNC(=O)[C@H](CC(=O)O)NC(=O)[C@H](CO)NC(=O)[C@@H](N)Cc1cn(C)cn1)C(=O)N[C@@H](Cc1ccccc1)C(=O)N[C@H](C(=O)N[C@@H](CC(=O)O)C(=O)N[C@@H](CO)C(=O)N[C@@H](Cc1ccc(O)cc1)C(=O)N[C@@H](CO)C(=O)N[C@@H](CCCN=C(N)N)C(=O)N[C@@H](Cc1ccc(O)cc1)C(=O)N[C@@H](CCCN=C(N)N)C(=O)N[C@@H](CCCCN)C(=O)N[C@@H](CCC(N)=O)C(=O)N[C@@H](CCSC)C(=O)N[C@@H](C)C(=O)N[C@H](C(=O)N[C@@H](CCCCN)C(=O)N[C@@H](CCCCN)C(=O)N[C@@H](Cc1ccc(O)cc1)C(=O)N[C@@H](CC(C)C)C(=O)N[C@@H](C)C(=O)N[C@@H](C)C(=O)N[C@H](C(=O)N[C@@H](CC(C)C)C(N)=O)C(C)C)C(C)C)[C@@H](C)O |  | 389 nM | 21.6 nM
4 | CC[C@H](C)[C@H](NC(=O)CNC(=O)[C@H](CC(=O)O)NC(=O)[C@H](CO)NC(=O)[C@H](C)N)C(=O)N[C@@H](Cc1ccccc1)C(=O)N[C@H](C(=O)N[C@@H](CC(=O)O)C(=O)N[C@@H](CO)C(=O)N[C@@H](Cc1ccc(O)cc1)C(=O)N[C@@H](CO)C(=O)N[C@@H](CCCN=C(N)N)C(=O)N[C@@H](Cc1ccc(O)cc1)C(=O)N[C@@H](CCCN=C(N)N)C(=O)N[C@@H](CCCCN)C(=O)N[C@@H](CCC(N)=O)C(=O)N[C@@H](CCSC)C(=O)N[C@@H](C)C(=O)N[C@H](C(=O)N[C@@H](CCCCN)C(=O)N[C@@H](CCCCN)C(=O)N[C@@H](Cc1ccc(O)cc1)C(=O)N[C@@H](CC(C)C)C(=O)N[C@@H](C)C(=O)N[C@@H](C)C(=O)N[C@H](C(=O)N[C@@H](CC(C)C)C(=O)NCC(=O)N[C@@H](CCCCN)C(=O)N[C@@H](CCCN=C(N)N)C(=O)N[C@@H](Cc1ccc(O)cc1)C(=O)N[C@@H](CCCCN)C(=O)N[C@@H](CCC(N)=O)C(=O)N[C@@H](CCCN=C(N)N)C(=O)N[C@H](C(=O)N[C@@H](CCCCN)C(=O)N[C@@H](CC(N)=O)C(=O)N[C@@H](CCCCN)C(N)=O)C(C)C)C(C)C)C(C)C)[C@@H](C)O (H-ASDGIFTDSYSRYRKQMAVKKYLAAVLGKRYKQRVKNK-NH2) |  | 11 nM | 49.3 nM
5 | CC[C@H](C)[C@H](NC(=O)CNC(=O)[C@H](CC(=O)O)NC(=O)[C@H](CO)NC(=O)[C@@H](N)Cc1cn(C)cn1)C(=O)N[C@@H](Cc1ccccc1)C(=O)N[C@H](C(=O)N[C@@H](CC(=O)O)C(=O)N[C@@H](CO)C(=O)N[C@@H](Cc1ccc(O)cc1)C(=O)N[C@@H](CO)C(=O)N[C@@H](CCCN=C(N)N)C(=O)N[C@@H](Cc1ccc(O)cc1)C(=O)N[C@@H](CCCN=C(N)N)C(=O)N[C@@H](CCCCN)C(=O)N[C@@H](CCC(N)=O)C(=O)N[C@@H](CCSC)C(=O)N[C@@H](C)C(=O)N[C@H](C(=O)N[C@@H](CCCCN)C(=O)N[C@@H](CCCCN)C(=O)N[C@@H](Cc1ccc(O)cc1)C(=O)N[C@@H](CC(C)C)C(=O)N[C@@H](C)C(=O)N[C@@H](C)C(=O)N[C@H](C(=O)N[C@@H](CC(C)C)C(=O)NCC(=O)N[C@@H](CCCCN)C(=O)N[C@@H](CCCN=C(N)N)C(=O)N[C@@H](Cc1ccc(O)cc1)C(=O)N[C@@H](CCCCN)C(=O)N[C@@H](CCC(N)=O)C(=O)N[C@@H](CCCN=C(N)N)C(=O)N[C@H](C(=O)N[C@@H](CCCCN)C(=O)N[C@@H](CC(N)=O)C(=O)N[C@@H](CCCCN)C(N)=O)C(C)C)C(C)C)C(C)C)[C@@H](C)O |  | 37.6 nM | 11.3 nM
6 | CC[C@H](C)[C@H](NC(=O)CNC(=O)[C@H](CC(=O)O)NC(=O)[C@H](CO)NC(=O)[C@H](N)Cc1cnc[nH]1)C(=O)N[C@@H](Cc1ccccc1)C(=O)N[C@H](C(=O)N[C@@H](CC(=O)O)C(=O)N[C@@H](CO)C(=O)N[C@@H](Cc1ccc(O)cc1)C(=O)N[C@@H](CO)C(=O)N[C@@H](CCCNC(=N)N)C(=O)N[C@@H](Cc1ccc(O)cc1)C(=O)N[C@@H](CCCNC(=N)N)C(=O)N[C@@H](CCCCN)C(=O)N[C@@H](CCC(N)=O)C(=O)N[C@@H](CCSC)C(=O)N[C@@H](C)C(=O)N[C@H](C(=O)N[C@@H](CCCCN)C(=O)N[C@@H](CCCCN)C(=O)N[C@@H](Cc1ccc(O)cc1)C(=O)N[C@@H](CC(C)C)C(=O)N[C@@H](C)C(=O)N[C@@H](C)C(=O)N[C@H](C(=O)N[C@@H](CC(C)C)C(=O)NCC(=O)N[C@@H](CCCCN)C(=O)N[C@@H](CCCNC(=N)N)C(=O)N[C@@H](Cc1ccc(O)cc1)C(=O)N[C@@H](CCCCN)C(=O)N[C@@H](CCC(N)=O)C(=O)N[C@@H](CCCNC(=N)N)C(=O)N[C@H](C(=O)N[C@@H](CCCCN)C(=O)N[C@@H](CC(N)=O)C(=O)N[C@@H](CCCCN)C(N)=O)C(C)C)C(C)C)C(C)C)[C@@H](C)O | 107% | 2.9 nM | 
7 | CC[C@H](C)[C@H](NC(=O)CNC(=O)[C@H](CC(=O)O)NC(=O)[C@H](CO)NC(=O)[C@@H](N)Cc1cnc[nH]1)C(=O)N[C@@H](Cc1ccccc1)C(=O)N[C@@H](C(=O)N[C@@H](CC(=O)O)C(=O)N[C@@H](CO)C(=O)N[C@@H](Cc1ccc(O)cc1)C(=O)N[C@@H](CO)C(=O)N[C@@H](CCCNC(=N)N)C(=O)N[C@@H](Cc1ccc(O)cc1)C(=O)N[C@@H](CCCNC(=N)N)C(=O)N[C@@H](CCCCN)C(=O)N[C@@H](CCC(N)=O)C(=O)N[C@@H](CCSC)C(=O)N[C@@H](C)C(=O)N[C@H](C(=O)N[C@@H](CCCCN)C(=O)N[C@@H](CCCCN)C(=O)N[C@@H](Cc1ccc(O)cc1)C(=O)N[C@@H](CC(C)C)C(=O)N[C@@H](C)C(=O)N[C@@H](C)C(=O)N[C@H](C(=O)N[C@@H](CC(C)C)C(=O)NCC(=O)N[C@@H](CCCCN)C(=O)N[C@@H](CCCNC(=N)N)C(=O)N[C@@H](Cc1ccc(O)cc1)C(=O)N[C@@H](CCCCN)C(=O)N[C@@H](CCC(N)=O)C(=O)N[C@@H](CCCNC(=N)N)C(=O)N[C@H](C(=O)N[C@@H](CCCCN)C(=O)N[C@@H](CC(N)=O)C(=O)N[C@@H](CCCCN)C(N)=O)C(C)C)C(C)C)C(C)C)[C@H](C)O |  | 7.3 nM | 119 nM
8 | CC[C@H](C)[C@H](NC(=O)CNC(=O)[C@H](CC(=O)O)NC(=O)[C@H](CO)NC(=O)[C@H](Cc1cnc[nH]1)NC(C)=O)C(=O)N[C@@H](Cc1ccccc1)C(=O)N[C@H](C(=O)N[C@@H](CC(=O)O)C(=O)N[C@@H](CO)C(=O)N[C@@H](Cc1ccc(O)cc1)C(=O)N[C@@H](CO)C(=O)N[C@@H](CCCNC(=N)N)C(=O)N[C@@H](Cc1ccc(O)cc1)C(=O)N[C@@H](CCCNC(=N)N)C(=O)N[C@@H](CCCCN)C(=O)N[C@@H](CCC(N)=O)C(=O)N[C@@H](CCSC)C(=O)N[C@@H](C)C(=O)N[C@H](C(=O)N[C@@H](CCCCN)C(=O)N[C@@H](CCCCN)C(=O)N[C@@H](Cc1ccc(O)cc1)C(=O)N[C@@H](CC(C)C)C(=O)N[C@@H](C)C(=O)N[C@@H](C)C(=O)N[C@H](C(=O)N[C@@H](CC(C)C)C(=O)NCC(=O)N[C@@H](CCCCN)C(=O)N[C@@H](CCCNC(=N)N)C(=O)N[C@@H](Cc1ccc(O)cc1)C(=O)N[C@@H](CCCCN)C(=O)N[C@@H](CCC(N)=O)C(=O)N[C@@H](CCCNC(=N)N)C(=O)N[C@H](C(=O)N[C@@H](CCCCN)C(=O)N[C@@H](CC(N)=O)C(=O)N[C@@H](CCCCN)C(N)=O)C(C)C)C(C)C)C(C)C)[C@@H](C)O | 91.1% |  | 
